FLuc inhib CS = firefly luciferase enzyme inhibitors, primary screen, artefact control for luciferase-based inhibitor screens, biochemical, luminescence, ATPLite; Luciferin 4-monooxygenase (Photinus pyralis), P08659; 10 min; inhibition, % at 10 µM; hit rate 1.5% among 200,000;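 active = inhibition above about 50% when tested at 10 µM, limit read from the data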
Target sequence (P08659 whole entry, looked up): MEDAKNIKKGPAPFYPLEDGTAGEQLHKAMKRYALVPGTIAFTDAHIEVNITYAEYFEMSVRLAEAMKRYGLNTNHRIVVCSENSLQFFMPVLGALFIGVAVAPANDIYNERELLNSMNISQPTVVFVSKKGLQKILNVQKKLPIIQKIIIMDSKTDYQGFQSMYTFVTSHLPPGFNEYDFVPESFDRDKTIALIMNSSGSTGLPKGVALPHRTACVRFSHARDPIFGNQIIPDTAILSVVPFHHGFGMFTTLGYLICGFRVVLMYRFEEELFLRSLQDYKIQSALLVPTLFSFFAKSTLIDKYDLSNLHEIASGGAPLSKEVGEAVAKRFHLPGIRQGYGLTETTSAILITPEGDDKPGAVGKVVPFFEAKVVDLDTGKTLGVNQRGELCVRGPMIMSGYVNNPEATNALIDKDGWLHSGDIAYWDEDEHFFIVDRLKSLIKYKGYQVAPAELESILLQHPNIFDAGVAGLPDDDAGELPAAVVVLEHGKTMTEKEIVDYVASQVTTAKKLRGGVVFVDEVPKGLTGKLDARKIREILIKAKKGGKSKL
FLuc act counter = FLuc activators, initial screening, artefact control for FLuc-dependent activation tests, biochemical, ATPlite luminescence | activation factor at 10 µM | Luciferin 4-monooxygenase (Photinus pyralis), P08659 | 200,000 tested, under 10 active | ATPlite luciferase biochemical, 10 min; 0 = ATP-free wells, 1 = DMSO control;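 active = luciferase activation factor, scaled between plate controls, of at least 2 with compound at 10 µM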
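test system = cell-free luciferase reagent | medium = PBS as buffer for the ATP substrate | dosing = test compounds dosed from 2 mM stocks in 100% DMSO | incubation = 10 min at ambient temperature | detection = luminescence measurement of luciferase light output | benchmarks = low control with PBS replacing ATP, high control enzyme plus ATP without compound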
STAT1 act = STAT1 signaling activators, primary screen, cell-based, HTS, luciferase reporter. activation (% of control), % at 5.5 µM. NIH 3T3 STAT1-luciferase reporter, IFN-gamma, luminescence; 100% = IFN-gamma alone, no compound. hit rate 2.6% among 200,000;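 active = activation above the screen-wide mean activation plus 3 SD, cut at about 130% in these data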
NF-kB neuron act = activators of NF-kB expression in neurons, primary screen, cell-based, HTS | human neuronal cells, NF-kB reporter expression; stronger effect = higher value | fold change at 12.5 µM | hit rate 1.6% among 190,000; in the data active = fold change above about 3.3
APP 5'UTR act = activators of APP 5'UTR luciferase reporter, primary screen, SH-SY5Y cells; SH-SY5Y APP 5'UTR luciferase reporter, luminescence; zero percent = DMSO vehicle wells; activation, % at 2 µM; hit rate 1% among 190,000; AID 1276, 2008;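 active = activation above a set limit, based on mean plus 3 SD of controls, cut at about 140% in these data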
Of the large screens only hits and unclear results are named; the others gave an inactive call. A selection: hits, their analogues and other compounds. The true share with any hit is near 4.1%.

OCC1(Cc2cccc(F)c2)CCN(Cc2ccc3cccc(F)c3n2)CC1	none
Cc1cccc(-n2ncc3c(N4CC(C)CC(C)C4)ncnc32)c1 (stereo not drawn)	STAT1 act 133.2 (no result: APP 5'UTR act)
CCOC(=O)c1cn(-c2nc(-c3ccc(Cl)cc3)cs2)c2c(F)c(N3CC(C)OC(C)C3)c(F)cc2c1=O (stereo not drawn)	none
Cc1ccc(C(=O)O/N=C(\N)c2cccc([N+](=O)[O-])c2)cc1	FLuc inhib CS 96.3, STAT1 act 147.4, NF-kB neuron act 3.76, APP 5'UTR act 158.4
COC(=O)CN1C(=O)S/C(=C/c2cc(C)n(C)c2C)C1=O	STAT1 act 130.4
CCCCSc1ncc(C(=O)OCC)c(N)n1	STAT1 act 139.1, NF-kB neuron act 6.79, APP 5'UTR act 163.7
Cc1cc(C(=O)COC(=O)c2ccc[nH]c2=O)c(C)n1-c1ccccc1	FLuc inhib CS 91.1
Fc1ccc(N/N=C/c2ccc(N3CCOCC3)cc2)c(F)c1	STAT1 act 131, NF-kB neuron act 3.6
Cc1ccccc1NC(=O)c1onc2c1CCCC2	FLuc inhib CS 63, STAT1 act 142, NF-kB neuron act 3.6
COc1cccc(C(=O)Nc2nc3ccccc3[nH]2)c1	FLuc inhib CS 91, APP 5'UTR act 150
CCOC(=O)c1cnc(SCC(=O)c2ccc(Cl)cc2)nc1N	none
O=C(NCC(O)c1ccc([N+](=O)[O-])cc1)c1cccc(S(=O)(=O)N2CCCC2)c1 (stereo not drawn)	none
C/C(NC(=O)c1cccs1)=C1\C(=O)C[C@@H]2[C@H]1C2(C)C	STAT1 act 130
Cc1cccc(NC(=O)c2onc3c2CCCC3)n1	FLuc inhib CS 92, APP 5'UTR act 158
CC(=O)c1ccc(NC(=O)/C(=C\c2ccccc2)NC(=O)/C=C/c2ccccc2)cc1	none
CCCCOC(=O)Nc1ccc(C(=O)OC)cc1	none
Cc1cc(C)nc(CCNC(=O)c2cc(COc3ccc(F)cc3F)on2)n1	none (no result: NF-kB neuron act)
O=C(CNC(=O)c1ccco1)OCc1ccc(Cl)cc1	none
Fc1ccc(NCc2cn3ccccc3n2)cc1	STAT1 act 135.2
O=C(Nc1cccc([N+](=O)[O-])c1)Nc1cccc([N+](=O)[O-])c1	none
Cc1cccc(NC(=O)c2onc3c2CCCC3)c1C	STAT1 act 140
CCN(CC)c1ccc(NC(=S)NC(=O)c2cccs2)cc1	STAT1 act 134.5
O=C(NNC1=NCCCCC1)Nc1cccc(Cl)c1	STAT1 act 136
O=C(CCCc1ccccc1)NCCC1=CCCCC1	STAT1 act 136
CC1(C)CC(=O)C2=C(C1)Nc1ccccc1NC2c1cccnc1 (stereo not drawn)	none (no result: STAT1 act, APP 5'UTR act)
S=C(N/N=C/c1ccc2ncccc2c1)Nc1ccccc1	FLuc inhib CS 54.9
CCc1ccc(NC(=O)c2cnn(-c3ccccc3)c2C2CCNCC2)cc1	none
Cc1cc(NC(=O)CSc2nnc(-c3cccnc3)n2Cc2ccccc2)no1	none
CC(=O)N1CCN(CC(=O)Nc2c(Cl)ccc(C)c2Cl)CC1	none
CCOC(=O)c1sc2ccccc2c1OC(=O)c1ccc(C)cc1	none
C/C(=N\NC(=O)c1cccc(S(=O)(=O)Nc2cccc(Cl)c2)c1)c1cccs1	none
O=C(N/N=C\c1cccc(OC(=O)c2ccco2)c1)c1ccc2c(c1)OCO2	FLuc inhib CS 70.4, NF-kB neuron act 5.06
Cc1ccc2nc(-c3ccccc3)cn2c1	FLuc inhib CS 96
CC1(C)Cc2ccccc2C(CSc2ccccc2C(=O)O)=N1	none
COC(=O)c1sc(NC(=O)c2oc3ccccc3c2C)nc1C	STAT1 act 144
CC(=O)c1sc(Nc2nc(C)cc(C)n2)nc1C	none
COCC(=O)/C=C1\Sc2ccccc2N1C	none
